# Assay results published in ChEMBL document CHEMBL1137710, “Synthesis and in vitro antitumor activity of new quinoxaline derivatives” (2009).
# Key:
# Assay type in all cases: functional
# [1] = test system: NCI-H226; test: Growth inhibition of human NCI-H226 cells after 48 hrs by sulforhodamine B assay; details: NCI-H226, 48 h
# Outline: (§1)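 NCI 60-human-tumor-cell-line panel, with compounds tested over a 5-log dose range. Values are taken from dose-response curves as log10 molar concentrations: GI50 is 50% net growth inhibition, TGI is total growth inhibition, and LC50 is 50% net cell death.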
# [2] = test system: MDA-MB-231; test: Growth inhibition of human MDA-MB-231 cells after 48 hrs by sulforhodamine B assay; details: MDA-MB-231, 48 h; outline: as §1
# [3] = test system: 786-0; test: Growth inhibition of human 786-0 cells after 48 hrs by sulforhodamine B assay; details: 786-0, 48 h; outline: as §1
# [4] = test system: UO-31; test: Growth inhibition of human UO31 cells after 48 hrs by sulforhodamine B assay; details: UO-31, 48 h
# Outline: (§2)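 Run in the NCI 60-human-tumour-cell-line panel, tested over a 5-log dose range. Dose–response curves gave three values per cell line, each as a log10 molar concentration: GI50 (50% inhibition of net cell growth), TGI (total inhibition of net growth) and LC50 (50% net cell death). The mean graph midpoint is the arithmetic mean over all lines, with insensitive lines entered at the highest concentration tested.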
# [5] = test system: CAKI-1; test: Growth inhibition of human Caki1 cells after 48 hrs by sulforhodamine B assay; details: CAKI-1, 48 h; outline: as §1
# [6] = test system: NCI-H460; test: Growth inhibition of human NCI-H460 cells after 48 hrs by sulforhodamine B assay; details: NCI-H460, 48 h; outline: as §1
# [7] = test system: CCRF-CEM; test: Growth inhibition of human CCRF-CEM cells after 48 hrs by sulforhodamine B assay; outline: as §1
# [8] = test system: Malme-3M; test: Growth inhibition of human MALME-3M cells after 48 hrs by sulforhodamine B assay; outline: as §1
# [9] = test system: M14; test: Growth inhibition of human M14 cells after 48 hrs by sulforhodamine B assay; details: M14, 48 h; outline: as §1
# [10] = test system: OVCAR-3; test: Growth inhibition of human OVCAR-3 cells after 48 hrs by sulforhodamine B assay; details: OVCAR-3, 48 h; outline: as §1
# [11] = test system: A498; test: Growth inhibition of human A498 cells after 48 hrs by sulforhodamine B assay; details: A498, 48 h; outline: as §1
# [12] = test system: HOP-62; test: Growth inhibition of human HOP62 cells after 48 hrs by sulforhodamine B assay; details: HOP-62, 48 h; outline: as §1
# [13] = test system: UACC-62; test: Growth inhibition of human UACC62 cells after 48 hrs by sulforhodamine B assay; details: UACC-62, 48 h; outline: as §2
# [14] = test system: BT-549; test: Growth inhibition of human BT549 cells after 48 hrs by sulforhodamine B assay; details: BT-549, 48 h; outline: as §1
# [15] = test system: KM12; test: Growth inhibition of human KM12 cells after 48 hrs by sulforhodamine B assay; details: KM12, 48 h; outline: as §1
# [16] = test system: SK-OV-3; test: Growth inhibition of human SKOV3 cells after 48 hrs by sulforhodamine B assay; details: SK-OV-3, 48 h; outline: as §1
# [17] = test system: HL-60(TB); test: Growth inhibition of human HL-60(TB) cells after 48 hrs by sulforhodamine B assay; details: HL-60, 48 h
# Outline: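 Tested only on compounds active in a three-line prescreen, in the NCI 60-human-tumour-cell-line panel over a 5-log dose range. Values come from dose–response curves as log10 molar GI50, the concentration inhibiting 50% net cell growth. Log10 TGI (total growth inhibition) and log10 LC50 (50% net cell death) were derived too. Mean graph midpoints include insensitive lines at the highest concentration tested.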
# [18] = test system: NCI-H522; test: Growth inhibition of human NCI-H522 cells after 48 hrs by sulforhodamine B assay; details: NCI-H522, 48 h; outline: as §1
# [19] = test system: T47D; test: Growth inhibition of human T47D cells after 48 hrs by sulforhodamine B assay; outline: as §2
# [20] = test system: HOP-92; test: Growth inhibition of human HOP92 cells after 48 hrs by sulforhodamine B assay; details: HOP-92, 48 h; outline: as §1
# [21] = test system: OVCAR-4; test: Growth inhibition of human OVCAR4 cells after 48 hrs by sulforhodamine B assay; details: OVCAR-4, 48 h; outline: as §1
# [22] = test system: HT-29; test: Growth inhibition of human HT-29 cells after 48 hrs by sulforhodamine B assay; details: HT-29, 48 h; outline: as §1
# [23] = test system: HCT-15; test: Growth inhibition of human HCT15 cells after 48 hrs by sulforhodamine B assay; details: HCT-15, 48 h; outline: as §1
# [24] = test system: K562; test: Growth inhibition of human K562 cells after 48 hrs by sulforhodamine B assay; details: K562, 48 h; outline: as §1
# [25] = test system: NCI/ADR-RES; test: Growth inhibition of human NCI/ADR-RES cells after 48 hrs by sulforhodamine B assay; outline: as §1
# [26] = test system: EKVX; test: Growth inhibition of human EKVX cells after 48 hrs by sulforhodamine B assay; outline: as §1
# [27] = test system: TK-10; test: Growth inhibition of human TK10 cells after 48 hrs by sulforhodamine B assay; details: TK-10, 48 h; outline: as §2
# [28] = test system: SN12C; test: Growth inhibition of human SN12C cells after 48 hrs by sulforhodamine B assay; outline: as §2
# [29] = read-out: pLC50 (the source's name) (converted)
structure (smiles),measurement,setting,value
COc1cc(OC)cc(Oc2nc3cc(N)cc(N)c3nc2-c2ccccc2)c1,GI50,[1],6.61 µM
same,TGI,[1]; read-out: pTGI (converted),42.7 µM
same,GI50,[2],3.98 µM
same,CC50,[2]; [29],87.1 µM
same,TGI,[2]; read-out: pTGI (converted),21.9 µM
same,GI50,[3],15.1 µM
same,CC50,[3]; [29],> 100 µM
same,TGI,[3]; read-out: pTGI (converted),41.7 µM
same,GI50,[4],11.5 µM
same,CC50,[4]; [29],72.4 µM
same,TGI,[4]; read-out: pTGI (converted),28.8 µM
same,GI50,[5],16.2 µM
same,CC50,[5]; [29],79.4 µM
same,TGI,[5]; read-out: pTGI (converted),36.3 µM
same,GI50,[6],2.95 µM
same,TGI,[6]; read-out: pTGI (converted),12.6 µM
same,GI50,[7],1.95 µM
same,TGI,[7]; read-out: pTGI (converted),8.71 µM
same,GI50,[8],0.427 µM
same,CC50,[8]; [29],30.2 µM
same,TGI,[8]; read-out: pTGI (converted),5.13 µM
same,GI50,[9],1.58 µM
same,CC50,[9]; [29],28.8 µM
same,TGI,[9]; read-out: pTGI (converted),7.76 µM
same,GI50,[10],2.24 µM
same,CC50,[10]; [29],55 µM
same,TGI,[10]; read-out: pTGI (converted),8.71 µM
same,GI50,[11],> 100 µM
same,CC50,[11]; [29],> 100 µM
same,TGI,[11]; read-out: pTGI (converted),> 100 µM
same,GI50,[12],2.14 µM
same,TGI,[12]; read-out: pTGI (converted),12.9 µM
same,GI50,[13],4.07 µM
same,CC50,[13]; [29],47.9 µM
same,TGI,[13]; read-out: pTGI (converted),18.2 µM
same,GI50,[14],1.48 µM
same,CC50,[14]; [29],38 µM
same,TGI,[14]; read-out: pTGI (converted),6.92 µM
same,GI50,[15],1.02 µM
same,TGI,[15]; read-out: pTGI (converted),6.03 µM
same,GI50,[16],3.47 µM
same,CC50,[16]; [29],69.2 µM
same,TGI,[16]; read-out: pTGI (converted),16.2 µM
same,GI50,[17],3.09 µM
same,TGI,[17]; read-out: pTGI (converted),25.7 µM
same,GI50,[18],0.891 µM
same,TGI,[18]; read-out: pTGI (converted),4.27 µM
same,GI50,[19],2.34 µM
same,CC50,[19]; [29],51.3 µM
same,TGI,[19]; read-out: pTGI (converted),9.12 µM
same,GI50,[20],1.35 µM
same,TGI,[20]; read-out: pTGI (converted),8.91 µM
same,GI50,[21],2.88 µM
same,CC50,[21]; [29],58.9 µM
same,TGI,[21]; read-out: pTGI (converted),16.2 µM
same,GI50,[22],4.37 µM
same,TGI,[22]; read-out: pTGI (converted),17.8 µM
same,GI50,[23],2.04 µM
same,TGI,[23]; read-out: pTGI (converted),12.3 µM
same,GI50,[24],3.8 µM
same,TGI,[24]; read-out: pTGI (converted),32.4 µM
same,GI50,[25],1.12 µM
same,CC50,[25]; [29],18.2 µM
same,TGI,[25]; read-out: pTGI (converted),3.89 µM
same,GI50,[26],3.8 µM
same,TGI,[26]; read-out: pTGI (converted),19.5 µM
same,GI50,[27],28.2 µM
same,CC50,[27]; [29],> 100 µM
same,TGI,[27]; read-out: pTGI (converted),57.5 µM
same,GI50,[28],17 µM
same,CC50,[28]; [29],69.2 µM
same,TGI,[28]; read-out: pTGI (converted),34.7 µM
